≈ marks a conversion by molar mass, not a printed value.
Assays:
Enterococcus faecium = test: Antibacterial activity against Enterococcus faecium ATCC 27270 after 24 hrs by microtitre broth dilution method; type: functional; conditions: ATCC 27270, 24 h
Staphylococcus aureus [1] = test: Antibacterial activity against Staphylococcus aureus ATCC 29213 after 24 hrs by microtitre broth dilution method; type: functional; conditions: ATCC 29213, 24 h
Pseudomonas aeruginosa [2] = test: Antibacterial activity against gentamicin-resistant Pseudomonas aeruginosa isolate CAN-ICU 62308 after 24 hrs by microtitre broth dilution method; type: functional; conditions: isolate CAN-ICU 62308, 24 h
Escherichia coli [3] = test: Antibacterial activity against Escherichia coli ATCC 25922 after 24 hrs by microtitre broth dilution method; type: functional; conditions: ATCC 25922, 24 h
Staphylococcus aureus [4] = test: Antibacterial activity against methicillin-resistant Staphylococcus aureus ATCC 33592 after 24 hrs by microtitre broth dilution method; type: functional; conditions: ATCC 33592, 24 h
Pseudomonas aeruginosa [5] = test: Antibacterial activity against Pseudomonas aeruginosa PAO1; type: functional
Enterococcus faecalis = test: Antibacterial activity against Enterococcus faecalis ATCC 29212 after 24 hrs by microtitre broth dilution method; type: functional; conditions: ATCC 29212, 24 h
[6] = system: Staphylococcus epidermidis; test: Antibacterial activity against methicillin-susceptible Staphylococcus epidermidis isolate CANWARD-2008 81388 after 24 hrs by microtitre broth dilution method; type: functional; conditions: isolate CANWARD-2008 81388, 24 h
Pseudomonas aeruginosa [7] = test: Antibacterial activity against Pseudomonas aeruginosa ATCC 27853 after 24 hrs by microtitre broth dilution method; type: functional; conditions: ATCC 27853, 24 h
[8] = Inhibition of Pseudomonas aeruginosa DNA gyrase A assessed as inhibition of DNA supercoiling using PBR322 DNA as substrate after 30 mins by SYBR Gold staining based agarose gel electrophoresis
Acinetobacter baumannii = test: Antibacterial activity against Acinetobacter baumannii isolate CAN-ICU 63169 after 24 hrs by microtitre broth dilution method; type: functional; conditions: isolate CAN-ICU 63169, 24 h
Escherichia coli [9] = test: Antibacterial activity against amikacin-resistant Escherichia coli isolate CAN-ICU 63074 after 24 hrs by microtitre broth dilution method; type: functional; conditions: isolate CAN-ICU 63074, 24 h
Escherichia coli [10] = test: Antibacterial activity against gentamicin-resistant Escherichia coli isolate CAN-ICU 61714 after 24 hrs by microtitre broth dilution method; type: functional; conditions: isolate CAN-ICU 61714, 24 h
Pseudomonas aeruginosa [11] = test: Antibacterial activity against multidrug/extremely drug-resistant/colistin-susceptible Pseudomonas aeruginosa isolate 260-97103; type: functional
Streptococcus pneumoniae = test: Antibacterial activity against Streptococcus pneumoniae ATCC 49619 after 24 hrs by microtitre broth dilution method; type: functional; conditions: ATCC 49619, 24 h
Klebsiella pneumoniae = test: Antibacterial activity against Klebsiella pneumoniae ATCC 13883 after 24 hrs by microtitre broth dilution method; type: functional; conditions: ATCC 13883, 24 h
Pseudomonas aeruginosa [12] = test: Antibacterial activity against multidrug/extremely drug-resistant/colistin-susceptible Pseudomonas aeruginosa isolate 259-96918; type: functional
Pseudomonas aeruginosa [13] = test: Antibacterial activity against multidrug/extremely drug-resistant/colistin-susceptible Pseudomonas aeruginosa isolate 262-101856; type: functional
Pseudomonas aeruginosa [14] = test: Antibacterial activity against multidrug/extremely drug-resistant/colistin-susceptible Pseudomonas aeruginosa isolate 264-104354; type: functional
Pseudomonas aeruginosa [15] = test: Antibacterial activity against gentamicin/tobramycin-resistant Pseudomonas aeruginosa isolate CANWARD-2011 96846 after 24 hrs by microtitre broth dilution method; type: functional; conditions: isolate CANWARD-2011 96846, 24 h
[16] = system: Staphylococcus epidermidis; test: Antibacterial activity against methicillin-resistant Staphylococcus epidermidis isolate CAN-ICU 61589 after 24 hrs by microtitre broth dilution method; type: functional; conditions: isolate CAN-ICU 61589, 24 h
[17] = system: Stenotrophomonas maltophilia; test: Antibacterial activity against Stenotrophomonas maltophilia isolate CAN-ICU 62584 after 24 hrs by microtitre broth dilution method; type: functional; conditions: isolate CAN-ICU 62584, 24 h
Escherichia coli [18] = test: Antibacterial activity against gentamicin/tobramycin/ciprofloxacin-resistant Escherichia coli isolate CANWARD-2011 97615 harboring AAC3-2A after 24 hrs by microtitre broth dilution method; type: functional; conditions: isolate CANWARD-2011 97615, 24 h
[19] = Inhibition of circular DNA translation in Escherichia coli S30 extract after 60 mins by luciferase reporter gene assay
Outline: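 Translation was run in an E. coli S30 extract with a luciferase read-out. Luminescence is expressed as a percentage of the no-antibiotic control, taken as 100%.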

Pseudomonas aeruginosa [20] = test: Antibacterial activity against multidrug-resistant/tobramycin-susceptible Pseudomonas aeruginosa isolate 86052; type: functional
Pseudomonas aeruginosa [21] = test: Antibacterial activity against multidrug-resistant/tobramycin-susceptible Pseudomonas aeruginosa isolate 92014; type: functional
Pseudomonas aeruginosa [22] = test: Antibacterial activity against pandrug-resistant Pseudomonas aeruginosa isolate 101243; type: functional
Pseudomonas aeruginosa [23] = test: Antibacterial activity against multidrug-resistant/tobramycin-susceptible Pseudomonas aeruginosa isolate 86067; type: functional
Pseudomonas aeruginosa [24] = test: Antibacterial activity against pandrug-resistant Pseudomonas aeruginosa isolate 91433; type: functional
Pseudomonas aeruginosa [25] = test: Antibacterial activity against multidrug/extremely drug-resistant/colistin-susceptible Pseudomonas aeruginosa isolate 100036; type: functional
Pseudomonas aeruginosa [26] = test: Antibacterial activity against multidrug-resistant/tobramycin-susceptible Pseudomonas aeruginosa isolate 86079; type: functional
Pseudomonas aeruginosa [27] = test: Antibacterial activity against multidrug-resistant/tobramycin-susceptible Pseudomonas aeruginosa isolate 84745; type: functional
Pseudomonas aeruginosa [28] = test: Antibacterial activity against multidrug-resistant/tobramycin-susceptible Pseudomonas aeruginosa isolate 79199; type: functional
Pseudomonas aeruginosa [29] = test: Antibacterial activity against multidrug-resistant/tobramycin-susceptible Pseudomonas aeruginosa isolate 80621; type: functional
Pseudomonas aeruginosa [30] = test: Antibacterial activity against multidrug-resistant/tobramycin-susceptible Pseudomonas aeruginosa isolate 86053; type: functional
Pseudomonas aeruginosa [31] = test: Antibacterial activity against multidrug/extremely drug-resistant/colistin-susceptible Pseudomonas aeruginosa isolate 101885; type: functional
Pseudomonas aeruginosa [32] = test: Antibacterial activity against multidrug-resistant/tobramycin-susceptible Pseudomonas aeruginosa isolate 86141; type: functional
Pseudomonas aeruginosa [33] = test: Antibacterial activity against multidrug-resistant/tobramycin-susceptible Pseudomonas aeruginosa isolate 83182; type: functional
Pseudomonas aeruginosa [34] = test: Antibacterial activity against multidrug-resistant/tobramycin-susceptible Pseudomonas aeruginosa isolate 85322; type: functional
Pseudomonas aeruginosa [35] = test: Antibacterial activity against multidrug-resistant/tobramycin-susceptible Pseudomonas aeruginosa isolate 108590; type: functional

Compound	MIC (Enterococcus faecium)	MIC (Staphylococcus aureus [1])	MIC (Pseudomonas aeruginosa [2])	MIC (Escherichia coli [3])	MIC (Staphylococcus aureus [4])	MIC (Pseudomonas aeruginosa [5])	MIC (Enterococcus faecalis)	MIC [6]	MIC (Pseudomonas aeruginosa [7])	IC50 [8]	MIC (Acinetobacter baumannii)	MIC (Escherichia coli [9])	MIC (Escherichia coli [10])	MIC (Pseudomonas aeruginosa [11])	MIC (Streptococcus pneumoniae)	MIC (Klebsiella pneumoniae)	MIC (Pseudomonas aeruginosa [12])	MIC (Pseudomonas aeruginosa [13])	MIC (Pseudomonas aeruginosa [14])	MIC [16]	other results
COc1c(N2C[C@@H]3CCCN(CCCCCCCCCCCCOC[C@H]4O[C@H](O[C@@H]5[C@@H](O)[C@H](O[C@H]6O[C@H](CN)[C@@H](O)C[C@H]6N)[C@@H](N)C[C@H]5N)[C@H](O)[C@@H](N)[C@@H]4O)[C@@H]3C2)c(F)cc2c(=O)c(C(=O)O)cn(C3CC3)c12.Cl.Cl.Cl.Cl.Cl	16 µg/mL	16 µg/mL	32 µg/mL	16 µg/mL	16 µg/mL	> 32 µg/mL	32 µg/mL	8 µg/mL	64 µg/mL	2.6 µM	> 128 µg/mL	64 µg/mL	64 µg/mL	32 µg/mL	64 µg/mL	16 µg/mL	> 32 µg/mL	> 32 µg/mL	> 32 µg/mL	8 µg/mL	MIC (Pseudomonas aeruginosa [15]): 64 µg/mL; MIC [17]: > 128 µg/mL; MIC (Escherichia coli [18]): 128 µg/mL
COc1c(N2C[C@@H]3CCCN(CCCCCCCCCCCCO[C@H]4[C@@H](O[C@@H]5[C@@H](O)[C@H](O[C@H]6O[C@H](CN)[C@@H](O)C[C@H]6N)[C@@H](N)C[C@H]5N)O[C@H](CO)[C@@H](O)[C@@H]4N)[C@@H]3C2)c(F)cc2c(=O)c(C(=O)O)cn(C3CC3)c12.Cl.Cl.Cl.Cl.Cl	16 µg/mL	4 µg/mL	128 µg/mL	4 µg/mL	8 µg/mL	> 32 µg/mL	32 µg/mL	2 µg/mL	16 µg/mL	2.1 µM	128 µg/mL	32 µg/mL	64 µg/mL	> 32 µg/mL	32 µg/mL	4 µg/mL	> 32 µg/mL	32 µg/mL	32 µg/mL	8 µg/mL	IC50 [19]: 0.13 µM; MIC (Pseudomonas aeruginosa [15]): > 128 µg/mL; MIC [17]: > 128 µg/mL; MIC (Escherichia coli [18]): 128 µg/mL
NCC[C@H](O)C(=O)N[C@@H]1C[C@H](N)[C@@H](O[C@H]2O[C@H](CN)[C@@H](O)[C@H](O)[C@H]2O)[C@H](O)[C@H]1O[C@H]1O[C@H](CO)[C@@H](O)[C@H](N)[C@H]1O [AMIKACIN]	–	–	–	–	–	–	–	–	–	–	–	32 µg/mL (≈ 54.6 µM)	–	–	–	–	–	–	–	–	–
Cc1nnc(SCC2=C(C(=O)O)N3C(=O)[C@@H](NC(=O)Cn4cnnn4)[C@H]3SC2)s1 [CEFAZOLIN]	–	–	–	–	–	–	–	–	–	–	–	–	–	–	–	–	–	–	–	> 32 µg/mL	–
CO/N=C(\C(=O)N[C@@H]1C(=O)N2C(C(=O)[O-])=C(C[N+]3(C)CCCC3)CS[C@H]12)c1csc(N)n1 [CEFEPIME]	–	–	–	–	–	–	–	–	–	–	–	–	–	16 µg/mL (≈ 33.3 µM)	–	–	> 64 µg/mL	32 µg/mL (≈ 66.6 µM)	32 µg/mL (≈ 66.6 µM)	–	MIC (Pseudomonas aeruginosa [20]): 16 µg/mL (≈ 33.3 µM); MIC (Pseudomonas aeruginosa [21]): 16 µg/mL (≈ 33.3 µM); MIC (Pseudomonas aeruginosa [22]): 64 µg/mL (≈ 133 µM); MIC (Pseudomonas aeruginosa [23]): 64 µg/mL (≈ 133 µM); MIC (Pseudomonas aeruginosa [24]): 16 µg/mL (≈ 33.3 µM); MIC (Pseudomonas aeruginosa [25]): 4 µg/mL (≈ 8.32 µM); MIC (Pseudomonas aeruginosa [26]): 32 µg/mL (≈ 66.6 µM); MIC (Pseudomonas aeruginosa [27]): 16 µg/mL (≈ 33.3 µM); MIC (Pseudomonas aeruginosa [28]): 32 µg/mL (≈ 66.6 µM); MIC (Pseudomonas aeruginosa [29]): 8 µg/mL (≈ 16.6 µM); MIC (Pseudomonas aeruginosa [30]): 64 µg/mL (≈ 133 µM); MIC (Pseudomonas aeruginosa [31]): 8 µg/mL (≈ 16.6 µM); MIC (Pseudomonas aeruginosa [32]): 16 µg/mL (≈ 33.3 µM); MIC (Pseudomonas aeruginosa [33]): 16 µg/mL (≈ 33.3 µM); MIC (Pseudomonas aeruginosa [34]): 16 µg/mL (≈ 33.3 µM)
CC(C)(O/N=C(\C(=O)N[C@@H]1C(=O)N2C(C(=O)[O-])=C(C[n+]3ccccc3)CS[C@H]12)c1csc(N)n1)C(=O)O [CEFTAZIDIME]	–	–	–	–	–	–	–	–	–	–	–	–	–	–	–	–	–	–	–	–	MIC (Pseudomonas aeruginosa [20]): > 32 µg/mL; MIC (Pseudomonas aeruginosa [21]): > 32 µg/mL; MIC (Pseudomonas aeruginosa [23]): > 32 µg/mL; MIC (Pseudomonas aeruginosa [26]): > 32 µg/mL; MIC (Pseudomonas aeruginosa [35]): 32 µg/mL (≈ 58.5 µM); MIC (Pseudomonas aeruginosa [27]): > 32 µg/mL; MIC (Pseudomonas aeruginosa [28]): 32 µg/mL (≈ 58.5 µM); MIC (Pseudomonas aeruginosa [29]): > 32 µg/mL; MIC (Pseudomonas aeruginosa [30]): > 32 µg/mL; MIC (Pseudomonas aeruginosa [32]): > 32 µg/mL; MIC (Pseudomonas aeruginosa [33]): > 32 µg/mL; MIC (Pseudomonas aeruginosa [34]): > 32 µg/mL

— ChEMBL document CHEMBL3856229, “Hybrid Antibiotic Overcomes Resistance in P. aeruginosa by Enhancing Outer Membrane Penetration and Reducing Efflux” (J Med Chem, 2016)
